This excerpt belongs to a sample that is enriched for hits.
INS promoter act: activators of insulin promoter-driven GFP, primary screen, imaging, TRM-6 cells, eGFP reporter, cell count | plate-scaled: unstimulated 0, stimulated control 100 | activation, % at 2 µM | hit rate 0.81% among 130,000 | AID 1296, 2008;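 active means activation at 2 µM above a set limit, confirmed on inspection of the cell images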;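 further: share of cells whose green reporter signal exceeds an intensity cutoff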
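Test system: human fetal islet-derived TRM-6 cells with tamoxifen-inducible insulin promoter–eGFP reporter; schedule: overnight tamoxifen, then two-day compound incubation at 37 °C; measured by: high-content imaging of fixed cells with Hoechst nuclear stain; evaluation: percent cells above green-intensity threshold, converted to percent activation versus plate controls; control set: stimulated and unstimulated wells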
Each line names hits and unclear results; the compound was inactive in the other large screens; [ ] = dose if it differs, or a comment.

COn1c(SCc2ccc(Cl)cc2)nc2ccccc2c1=O	INS promoter act 77
O=C(CCn1c(=O)c2ccccc2n(CC(=O)NC2CCCC2)c1=O)NCc1ccco1	none
O=C(COc1cccc(Cl)c1)Nc1ccc(N2CCOCC2)cc1	none
CCCOc1ccc2c3c(c(=O)oc2c1OCCC)CCCC3	none
Cc1cc(C)n(CC(O)Cn2c3ccccc3c3ccccc32)n1 (stereo not given)	none
O=C(N/N=C/C=C/c1ccccc1)c1ccc(Br)cc1	none
Cc1ccsc1/C=N\NC(=O)c1cc(C(C)(C)C)[nH]n1	none
CN(C)/C=C(/C#N)C(=O)c1cccc(Oc2ccc(C(C)(C)C)cc2)c1	none
CCC(=O)N1CCc2cc(S(=O)(=O)NC(Cc3ccccc3)C(=O)NC3CCCCC3)ccc21 (stereo not given)	INS promoter act 316.7
COc1ccc(-c2[nH]nc3c2C(c2ccc(OC(=O)N4CCOCC4)cc2)C(C#N)=C(N)O3)cc1 (stereo not given)	none
Cc1nnc(NC(=O)CSc2nnc(C)n2Cc2ccccc2)s1	none
Cc1ccc(CN2CCN(C(=O)c3ccco3)CC2)cc1	INS promoter act 422.2
O=C(NCc1cccnc1)c1ccc(NC(=O)c2ccco2)cc1	none
Cc1ccc(NS(=O)(=O)c2ccc(OCC(=O)Nc3cccc([N+](=O)[O-])c3)c(C)c2)cc1	none
COCCNC(=O)C(c1c[nH]c2ccccc12)N(C(=O)c1snc(C(N)=O)c1N)c1cccc(OC)c1 (stereo not given)	none
Cc1c(Cl)c(-c2n[nH]c(=S)n2-c2ccc(F)cc2)nn1C	none
CCN1C(=O)C(O)(C2COC(C)(C)CC2=O)c2cc(Br)ccc21 (stereo not given)	none
O=S(=O)(NC1=NCCC1)c1cccc(NC(=S)NCCc2ccccc2)c1	none
CCN1C(=O)CC(C(=O)OC)=C1C	none
O=c1c2c(-c3ccc([N+](=O)[O-])cc3)csc2nc2n1CCC2	INS promoter act 481.3
O=C(Nc1ccc2nc3n(c(=O)c2c1)CCCC3)c1cccc([N+](=O)[O-])c1	none
CN(C)c1nc(Nc2ccccc2)nc(Oc2ccc(=O)[nH]n2)n1	none
Cc1ccc(N(C(=O)CCl)C(C(=O)NC2CCCCC2)c2cccnc2)cc1C (stereo not given)	none
COc1ccc(C(=O)Nn2c(SCC(=O)c3ccc(Cl)cc3)nc3ccccc3c2=O)cc1	none
COc1cccc(NC(=O)CSc2nnc(-c3ccoc3C)n2CC2CCCO2)c1 (stereo not given)	none
COC(=O)COc1ccc(-c2ccc(F)cc2)cc1C=O	INS promoter act 450
COc1ccc(C(=O)Cn2c(NCCO)nc3ccccc32)cc1OC	none
Cc1ccc(C(=O)N(C)c2nnc(-c3ccncc3)s2)cc1	none
COc1cccc(-c2csc3nc[nH]c(=O)c23)c1	none
COc1ccc(C2Nc3ccccc3C(=O)N2Cc2ccco2)cc1COc1ccc(NC(C)=O)cc1 (stereo not given)	none
N#C/C(=C\C1=C(N2CCOCC2)C(=C\c2ccc(Cl)cc2)/CC1)C(=O)Nc1ccccc1F	INS promoter act 614.3[fluoresces]
O=C(CSc1nnc(-c2ccncc2)o1)Oc1ccccc1	INS promoter act 690
O=S(=O)(c1cccc(S(=O)(=O)N2CCC(Cc3ccccc3)CC2)c1)N1CCOCC1	none
COc1ccccc1Nc1cc(C(=O)N2CCc3ccccc3C2)c2ccccc2n1	none
O=C(O)CCc1ccc(-c2cccs2)n1CC1CCCO1 (stereo not given)	none
CCCn1c(CN(C)Cc2ccccc2)nc2c1c(=O)n(C)c(=O)n2C	none
COC(=O)COc1ccc(S(=O)(=O)Nc2ccc(C(N)=O)cc2)cc1C	none
O=C(CSCc1ccccc1)N1CCN(c2ccccc2)CC1	none
CCOC(=O)c1sc2nc(N3CCOCC3)c3c(c2c1N)CCN(C)C3	INS promoter act 500
Cc1ccc(NC2=NC(=S)N(CC#N)C23CCCCC3)cc1	none
C=CCc1ccc(OCCCCN2CC(C)CC(C)C2)c(OC)c1 (stereo not given)	none
COC(=O)CCN(C(=O)c1cc([N+](=O)[O-])cc([N+](=O)[O-])c1)c1ccccn1	none
CCc1ccc2nc3sc(C(=O)O)cc3cc2c1	none
O=C(CN1CCN(c2ccccc2)CC1)Nc1ccc(OCc2ccccc2)cc1	none
O=C1CCCC2=C1C(c1cccc(O)c1)c1c(ccc3ncccc13)N2 (stereo not given)	none
COC(=O)CN1C(=O)S/C(=C/c2ccc(N3CCCCC3)o2)C1=O	INS promoter act 184
CCOC(=O)N1CCN(C(=O)CSc2ccc(-c3ccncc3)nn2)CC1	none
CC(=O)N=c1sc(C(C)(C)C)c(C)n1C	none
CCC(CC)C(=O)NCCCCc1ccccc1	none
COc1ccc(CN(C)c2nc(-c3cccnc3)nc3ccccc23)cc1OC	none
CCN1/C(=C/c2ccc3cc(C)cc(C)c3[n+]2CC)Sc2cc(C)ccc21	INS promoter act 413
O=C(Nc1cccc2c1CCCC2)c1cc([N+](=O)[O-])cc([N+](=O)[O-])c1	none
CC(=O)/C=C1\SC(CC(=O)O)C(=O)N1c1ccccc1 (stereo not given)	none
Cc1ccc(S(=O)(=O)N(CC(=O)NN=C2CCN(C)CC2)c2ccc(C(C)C)cc2)cc1	none
Cc1noc(NS(=O)(=O)c2ccc(NC(=O)CCN3C(=O)c4ccccc4C3=O)cc2)c1C	none
Cc1cc(C)cc(NC(=S)NCc2ccc3c(c2)OCO3)c1	none
O=C1CC(N2CCN(c3ccccc3)CC2)C(=O)N1c1ccc2c(c1)OCO2 (stereo not given)	none
COc1ccc(OC)c(NC(=O)CCNS(=O)(=O)c2ccc3c(c2)oc(=O)n3C)c1	none
COc1cc(NC(=S)NCCN2CCOCC2)cc(OC)c1	none
O=C1c2cccc3cccc(c23)C(=O)N1CCCc1n[nH]c(=S)n1-c1ccccc1	none
CCN1/C(=C/c2ccc3cc(C)ccc3[n+]2CC)Sc2cc(C)ccc21	INS promoter act 614
COC(=O)C1=C(C)NC(=S)NC1c1ccco1 (stereo not given)	none
CC(C)[C@H](NC(=O)[C@H](CC(=O)O)NC(=O)[C@H](CCCCN)NC(=O)[C@@H](N)CCCN=C(N)N)C(=O)N[C@@H](Cc1ccc(O)cc1)C(=O)O	none
O=C(CSc1ccccn1)NC1CCCC1	none
CNS(=O)(=O)c1ccc(Oc2ccc(S(=O)(=O)NC)cc2)cc1	none
CCCc1nnc(SCC(=O)N2CCOCC2)n1C	none
CCOC(=O)c1ccc(S(=O)(=O)NNC(=O)COc2ccccc2C)cc1	none
O=c1c(Cl)c(N2CCN(S(=O)(=O)c3ccc(F)cc3)CC2)cnn1-c1cccc(Cl)c1	none
Cc1ccc(-n2c(CNc3ccc(F)cc3)nnc2SCC(=O)N2CCCC2)cc1	INS promoter act 162
COc1ccc(C(=O)Nc2cc(C(C)=O)c(/C=C/N(C)C)oc2=O)cc1	none
COC(=O)CNc1ccc2c(c1)OCO2	none
Cc1nn(-c2cc(N3CCOCC3)ccc2N)c(=O)c2ccccc12	none
CC(C)(C)N(NC(=O)OCc1ccccc1)C(=O)c1ccccc1Cl	none
O=C(CSc1nnc(C2CC2)n1-c1ccccc1)NCCc1ccccc1	none
CCN(CC)S(=O)(=O)c1cccc(-c2nnc(SCC(=O)NC3CCCCCCC3)n2N)c1	none
COc1ccc(CNC(=O)C(c2cccs2)N(Cc2ccco2)C(=O)Cc2cccs2)cc1 (stereo not given)	none
CCN1/C(=C\c2ccc3cc(C)ccc3[n+]2CC)Sc2cc(C)c(C)cc21	INS promoter act 413
CC(=O)c1cn(CC(=O)Nc2ccc(C)c(C)c2)c2ccccc12	INS promoter act 533
CCCc1[nH]nc2c1C1(CCOC1C)C(C#N)=C(N)O2 (stereo not given)	none
c1coc(CN(Cc2ccco2)c2ncnc3c2oc2ccccc23)c1	none
Cc1ccc(-n2nnnc2SCC(=O)N2CCCCC2)cc1	none
Cc1cc(N2CCN(C)CC2)nc2ccc(NC(=S)N3CCN(c4ccc(Cl)cc4)CC3)cc12	none
O=[N+]([O-])c1cc(S(=O)(=O)N2CCCC2)ccc1SCCO	none
c1ccc(-n2nnnc2OCCOc2nnnn2-c2ccccc2)cc1	none
CC(C)OC(=O)CN1C(=O)S/C(=C/c2ccc(N3CCCCC3)o2)C1=O	INS promoter act 170
